Measurements as given in ChEMBL document CHEMBL1152126 (Bioorg Med Chem, 2008).
Active and inactive are the calls of the source. No cut-off for these calls is given here.

How the values were obtained:
[1] = molecular target: Matrix metalloproteinase-14 (Homo sapiens, UniProt P50281); experiment: Inhibition of human recombinant MMP14 catalytic domain by spectrofluorimeter
Method in brief: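 Human recombinant MT1-MMP catalytic domain at 1–2 nM in 50 mM Tris–HCl pH 7.5, 150 mM NaCl, 5 mM CaCl₂ at 25 °C. Inhibitors at 5–7 concentrations preincubated with enzyme for 30 min, then quenched fluorogenic peptide substrate added. Percent inhibition measured in triplicate within a 20–80% inhibition range.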

[2] = organism: Homo sapiens; experiment: Selectivity ratio of IC50 for human recombinant pro-MMP2 to IC50 for human recombinant pro-MMP1
[3] = molecular target: T1, Interstitial collagenase (Homo sapiens, UniProt P03956); experiment: Inhibition of human recombinant pro-MMP1 by spectrofluorimeter
T1 sequence (P03956 whole entry): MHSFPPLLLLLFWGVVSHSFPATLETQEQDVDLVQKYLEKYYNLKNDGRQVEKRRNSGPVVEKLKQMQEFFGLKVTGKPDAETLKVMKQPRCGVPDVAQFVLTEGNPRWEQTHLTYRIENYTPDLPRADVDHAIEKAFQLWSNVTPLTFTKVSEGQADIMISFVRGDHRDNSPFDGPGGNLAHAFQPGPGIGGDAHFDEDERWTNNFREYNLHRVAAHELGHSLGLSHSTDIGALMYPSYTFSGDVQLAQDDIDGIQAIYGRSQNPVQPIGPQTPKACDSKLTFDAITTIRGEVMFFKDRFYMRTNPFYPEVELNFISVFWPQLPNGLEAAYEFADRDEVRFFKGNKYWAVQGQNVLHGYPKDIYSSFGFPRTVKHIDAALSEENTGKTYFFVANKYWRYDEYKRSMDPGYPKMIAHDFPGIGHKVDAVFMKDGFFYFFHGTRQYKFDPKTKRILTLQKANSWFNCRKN

[4] = molecular target: 72 kDa type IV collagenase (Homo sapiens, UniProt P08253); experiment: Inhibition of human recombinant pro-MMP2 by spectrofluorimeter
Chain of 72 kDa type IV collagenase (P08253 whole entry): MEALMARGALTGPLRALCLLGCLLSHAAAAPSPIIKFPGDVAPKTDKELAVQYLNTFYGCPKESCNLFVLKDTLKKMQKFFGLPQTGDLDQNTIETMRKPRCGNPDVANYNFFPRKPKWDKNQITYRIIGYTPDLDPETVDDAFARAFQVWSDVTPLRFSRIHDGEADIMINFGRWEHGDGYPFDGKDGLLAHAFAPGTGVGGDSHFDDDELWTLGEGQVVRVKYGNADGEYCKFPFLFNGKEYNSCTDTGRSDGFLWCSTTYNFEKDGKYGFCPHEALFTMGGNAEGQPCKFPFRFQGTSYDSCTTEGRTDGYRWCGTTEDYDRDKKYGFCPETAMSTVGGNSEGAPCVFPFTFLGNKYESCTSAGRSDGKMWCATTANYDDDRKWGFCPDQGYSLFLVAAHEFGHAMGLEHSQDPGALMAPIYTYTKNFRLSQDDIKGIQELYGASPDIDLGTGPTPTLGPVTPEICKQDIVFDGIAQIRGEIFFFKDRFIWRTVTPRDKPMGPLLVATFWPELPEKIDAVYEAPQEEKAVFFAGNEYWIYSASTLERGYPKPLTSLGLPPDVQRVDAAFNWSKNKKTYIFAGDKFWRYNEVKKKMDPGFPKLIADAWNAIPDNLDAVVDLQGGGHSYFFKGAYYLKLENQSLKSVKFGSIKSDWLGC
Method in brief: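 Pro-MMP-2 activated with […], 37 °C, 2 h. Assay: 1–2 nM enzyme in 50 mM Tris–HCl pH 7.5, 150 mM NaCl, 5 mM CaCl₂, 25 °C; 30 min inhibitor preincubation, then quenched fluorogenic substrate.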

[5] = molecular target: Stromelysin-1 (Homo sapiens, UniProt P08254); experiment: Inhibition of human recombinant MMP3 catalytic domain by spectrofluorimeter
Chain of Stromelysin-1 (P08254 whole entry, the tested form may be a part): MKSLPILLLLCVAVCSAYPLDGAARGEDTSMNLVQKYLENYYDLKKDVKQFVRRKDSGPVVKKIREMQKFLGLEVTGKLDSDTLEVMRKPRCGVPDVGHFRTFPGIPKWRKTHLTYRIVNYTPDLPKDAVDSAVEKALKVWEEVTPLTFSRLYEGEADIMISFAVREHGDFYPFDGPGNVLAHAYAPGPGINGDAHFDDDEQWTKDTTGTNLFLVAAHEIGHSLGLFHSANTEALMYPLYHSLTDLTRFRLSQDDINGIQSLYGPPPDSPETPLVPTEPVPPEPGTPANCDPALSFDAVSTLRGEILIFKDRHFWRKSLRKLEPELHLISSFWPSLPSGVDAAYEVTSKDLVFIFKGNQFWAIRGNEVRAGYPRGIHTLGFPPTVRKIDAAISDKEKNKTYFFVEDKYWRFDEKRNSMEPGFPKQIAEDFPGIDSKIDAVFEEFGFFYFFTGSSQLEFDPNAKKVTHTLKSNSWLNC
Method in brief: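 MMP-3 human recombinant catalytic domain (1–2 nM) was assayed in 50 mM Tris–HCl pH 7.5, 5 mM CaCl₂, […] at 25 °C. Enzyme and inhibitor were preincubated for 30 min before quenched fluorogenic substrate was added. Triplicate percent inhibition was taken at 5–7 inhibitor concentrations spanning 20–80% inhibition.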

[6] = molecular target: T2, Matrilysin (Homo sapiens, UniProt P09237); experiment: Inhibition of human recombinant pro-MMP7 by spectrofluorimeter
T2 sequence (P09237 whole entry): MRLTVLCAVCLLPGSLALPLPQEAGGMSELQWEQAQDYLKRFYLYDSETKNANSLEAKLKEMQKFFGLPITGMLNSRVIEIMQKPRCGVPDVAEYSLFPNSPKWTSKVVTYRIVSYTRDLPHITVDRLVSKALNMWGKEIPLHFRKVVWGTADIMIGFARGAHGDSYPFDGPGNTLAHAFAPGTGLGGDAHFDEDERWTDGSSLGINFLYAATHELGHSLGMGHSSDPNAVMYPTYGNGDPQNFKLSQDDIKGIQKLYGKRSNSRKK
Method in brief: (§1)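 Pro-enzymes (human recombinant) freshly activated with […] at 37 °C for 2 h. Activated MMP at 1–2 nM in 50 mM Tris–HCl pH 7.5, 150 mM NaCl, 5 mM CaCl₂ at 25 °C, preincubated 30 min with inhibitor before quenched fluorogenic substrate. Percent inhibition from triplicates at 5–7 concentrations within the 20–80% range.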

[7] = molecular target: Matrix metalloproteinase-9 (Homo sapiens, UniProt P14780); experiment: Inhibition of human recombinant pro-MMP9 by spectrofluorimeter; method in brief: as §1
Chain of Matrix metalloproteinase-9 (P14780 whole entry): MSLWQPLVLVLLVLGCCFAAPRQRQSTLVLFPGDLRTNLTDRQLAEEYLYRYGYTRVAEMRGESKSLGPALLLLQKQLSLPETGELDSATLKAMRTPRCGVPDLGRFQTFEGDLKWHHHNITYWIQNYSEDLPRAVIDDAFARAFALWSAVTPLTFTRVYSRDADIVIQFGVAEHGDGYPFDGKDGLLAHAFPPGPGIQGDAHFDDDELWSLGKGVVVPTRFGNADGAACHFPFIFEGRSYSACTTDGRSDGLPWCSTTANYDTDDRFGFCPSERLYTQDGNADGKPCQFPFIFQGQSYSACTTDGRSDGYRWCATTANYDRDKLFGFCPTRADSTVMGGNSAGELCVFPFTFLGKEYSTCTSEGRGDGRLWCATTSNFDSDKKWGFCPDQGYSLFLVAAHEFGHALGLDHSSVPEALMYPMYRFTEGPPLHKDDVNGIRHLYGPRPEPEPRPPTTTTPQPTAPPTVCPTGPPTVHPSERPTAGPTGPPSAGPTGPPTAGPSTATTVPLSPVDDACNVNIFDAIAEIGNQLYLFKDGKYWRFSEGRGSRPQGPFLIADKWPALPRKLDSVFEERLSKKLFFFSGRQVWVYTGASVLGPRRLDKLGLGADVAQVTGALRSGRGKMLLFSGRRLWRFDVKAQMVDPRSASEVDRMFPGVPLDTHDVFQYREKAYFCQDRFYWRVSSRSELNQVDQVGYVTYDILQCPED

SMILES | IC50 [1] [nM] | IC50 [3] [nM] | IC50 [4] [nM] | IC50 [5] [nM] | IC50 [7] [nM] | also measured
CNC(=O)[C@H](Cc1c[nH]c2ccccc12)NC(=O)[C@@H](CC(=O)NNS(=O)(=O)c1ccc(C)cc1)CC(C)C | 2600 | 250 | 24 |  |  | Ratio IC50 [2]: 10
CNC(=O)[C@H](Cc1c[nH]c2ccccc12)NC(=O)[C@@H](CC(=O)NNc1ccc([N+](=O)[O-])cc1)CC(C)C | > 10000 | > 10000 | 10000 |  |  | 
CNC(=O)[C@H](Cc1c[nH]c2ccccc12)NC(=O)[C@@H](CC(=O)NNS(=O)(=O)c1ccc2ccccc2c1)CC(C)C | 10000 | 150 | 37 | 1400 | 11 | IC50 [6]: 6150 nM
CCCCCCCCCCCCCCCCS(=O)(=O)NNC(=O)C[C@@H](CC(C)C)C(=O)N[C@@H](Cc1c[nH]c2ccccc12)C(=O)NC | 5100 | 440 | 300 |  |  | 
CNC(=O)[C@H](Cc1c[nH]c2ccccc12)NC(=O)[C@@H](CC(=O)NNS(=O)(=O)c1ccccc1[N+](=O)[O-])CC(C)C | 1100 | 850 | 320 |  |  | 
CCCCCC/C=C(\CC(=O)NNS(=O)(=O)c1ccc(-c2ccc(Br)cc2)cc1)C(=O)N[C@@H](Cc1c[nH]c2ccccc12)C(=O)NC |  |  | 1810 | 2540 | 2560 | Activity [1]: inactive
CNC(=O)[C@H](Cc1c(-c2ccccc2)[nH]c2ccccc12)NC(=O)[C@@H](CC(=O)NNS(=O)(=O)c1ccc(-c2ccc(Br)cc2)cc1)CC(C)C | 1240 | 350 | 247 | 53 | 18 | 
CNC(=O)[C@H](Cc1c[nH]c2ccccc12)NC(=O)[C@@H](CC(=O)NNS(=O)(=O)c1ccc(Oc2ccccc2)cc1)CC(C)C | 2800 | 110 | 45 |  |  | 
CNC(=O)[C@H](Cc1c[nH]c2ccccc12)NC(=O)[C@@H](CC(=O)NNS(=O)(=O)c1c(C(C)C)cc(C(C)C)cc1C(C)C)CC(C)C | 3100 | 4000 | 100 |  |  | 
CNC(=O)[C@H](Cc1c[nH]c2ccccc12)NC(=O)[C@@H](CC(=O)NNS(=O)(=O)c1ccc(Cl)cc1)CC(C)C | 190 | 290 | 18 |  |  | 
CNC(=O)[C@H](Cc1c[nH]c2ccccc12)NC(=O)[C@@H](CC(=O)NNc1ccc(Cl)c(Cl)c1)CC(C)C | 1000 | 5600 | 10000 |  |  | 
CNC(=O)[C@H](Cc1c[nH]c2ccccc12)NC(=O)[C@@H](CC(=O)NNS(=O)(=O)c1ccc(-c2ccc(Br)cc2)cc1)CC(C)C | 17000 | 30 | 9.8 | 1700 | 3 | Ki [5]: 415 nM; Ki [1]: 1900 nM; IC50 [6]: 475 nM; Ki [6]: 523 nM; Ki [4]: 8.5 nM; Ki [7]: 3.6 nM
CNC(=O)[C@H](Cc1c[nH]c2ccccc12)NC(=O)[C@@H](CC(=O)NO)CC(C)C [ILOMASTAT] | 5.2 |  |  | 26 |  | 
CNC(=O)[C@H](Cc1c[nH]c2ccccc12)NC(=O)[C@@H](CC(=O)NNc1ccc(OC)cc1)CC(C)C | > 10000 | 330 | 10000 |  |  | 
CCCCCC/C=C(\CC(=O)NNS(=O)(=O)c1ccc(-c2ccc(Br)cc2)cc1)C(=O)N[C@@H](Cc1c(-c2ccccc2)[nH]c2ccccc12)C(=O)NC | 3780 | 2040 | 1270 | 174 | 732 | 

Continued by falling IC50 [4], values first:

IC50 [1] [nM] | IC50 [3] [nM] | IC50 [4] [nM] | IC50 [5] [nM] | IC50 [7] [nM] | SMILES | also measured
> 10000 | > 10000 | 10000 |  |  | CNC(=O)[C@H](Cc1c[nH]c2ccccc12)NC(=O)[C@@H](CC(=O)NNc1ccc([N+](=O)[O-])cc1[N+](=O)[O-])CC(C)C | 
9700 | 980 | 1400 |  |  | CCCCCCCCCCCCS(=O)(=O)NNC(=O)C[C@@H](CC(C)C)C(=O)N[C@@H](Cc1c[nH]c2ccccc12)C(=O)NC | 
3700 | 5600 | 740 |  |  | CNC(=O)[C@H](Cc1c[nH]c2ccccc12)NC(=O)[C@@H](CC(=O)NNS(C)(=O)=O)CC(C)C | 
1500 | 490 | 310 |  |  | CNC(=O)[C@H](Cc1c[nH]c2ccccc12)NC(=O)[C@@H](CC(=O)NNS(=O)(=O)c1ccc([N+](=O)[O-])cc1)CC(C)C | 
105 | 1030 | 310 | 3860 | 1250 | CNC(=O)[C@H](Cc1c[nH]c2ccccc12)NC(=O)/C(=C/CCc1ccccc1)CC(=O)NNS(=O)(=O)c1ccc(-c2ccc(Br)cc2)cc1 | 
730 | 93 | 92 |  |  | CNC(=O)[C@H](Cc1c[nH]c2ccccc12)NC(=O)[C@@H](CC(=O)NNS(=O)(=O)c1ccccc1N)CC(C)C | 
720 | 91 | 79 | 920 | 8.5 | CNC(=O)[C@H](Cc1c[nH]c2ccccc12)NC(=O)[C@@H](CC(=O)NNS(=O)(=O)c1ccc(N2C(=O)CCC2=O)cc1)CC(C)C | IC50 [6]: 110 nM
 | 1080 | 65 | 463 | 827 | CNC(=O)[C@H](Cc1c(-c2ccccc2)[nH]c2ccccc12)NC(=O)/C(=C/CCc1ccccc1)CC(=O)NNS(=O)(=O)c1ccc(-c2ccc(Br)cc2)cc1 | Activity [1]: inactive
